The whole screen tested about 370,000 compounds, of which about 2,000 (0.54%) were called active.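 The calls were made as follows: active = inhibition exceeding the mean over every tested compound plus 3 SD (cut at about 30% in these data); inactive = the rest.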 Shown is part of a subset that was picked to be rich in actives.

Chain of (Lyso)-N-acylphosphatidylethanolamine lipase (Mus musculus) (Q8VD66 whole entry, looked up): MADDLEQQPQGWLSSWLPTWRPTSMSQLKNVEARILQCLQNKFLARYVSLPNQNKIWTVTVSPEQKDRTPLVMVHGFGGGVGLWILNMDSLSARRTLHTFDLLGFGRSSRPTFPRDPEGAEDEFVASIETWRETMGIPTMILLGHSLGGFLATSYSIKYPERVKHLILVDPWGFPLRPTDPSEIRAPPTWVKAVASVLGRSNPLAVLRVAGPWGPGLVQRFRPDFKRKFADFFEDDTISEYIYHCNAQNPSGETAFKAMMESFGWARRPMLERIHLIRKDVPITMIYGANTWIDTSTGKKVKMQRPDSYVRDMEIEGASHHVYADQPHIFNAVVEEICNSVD

The experiment has as its target (Lyso)-N-acylphosphatidylethanolamine lipase (Mus musculus) (UniProt Q8VD66). The experiment can be described thus: mouse ABHD4 hydrolase activity blockers – biochemical, fluorescence polarization, primary screen (AID 720543).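 Also: 0% = plate median of compound wells and 100% = S159A mutant with DMSO.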 The following applies: purified mABHD4, FP-Rh probe fluorescence polarization; at 8.92 µM; active compounds read high. The method in brief:
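Assay system: mABHD4 protein; medium: HEPES pH 7.0, NaCl, Pluronic buffer; dosing: 8.92 µM, single dose; schedule: 45 min + 60 min at 25 °C; signal: FP readout, ex 525 nm / em 598 nm; read-out: normalized percent inhibition of probe labeling; repeats: single replicate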
For orientation: Fluorescence polarisation rises when a labelled molecule tumbles more slowly, as on binding a larger partner.
In general, inhibition refers to the relative decrease from the control value, in per cent. Turning to `CC(C)CNS(=O)(=O)CC1NCCc2ccccc21` (stereo not given), the inhibition was 3.38% (inactive).
With `CC(=O)C1=C(C)NC(=O)NC1c1cc(Br)ccc1OCC#N` (stereo not given), the inhibition was 4.75% (inactive).
For `c1ccc(CNCc2ccc(CNCc3ccccc3)cc2)cc1`, the inhibition was 5.37% (inactive).
The value for `COc1ccc(C#CCNCc2ccc(OC)cc2OC)cc1` was -4.3% (inactive); that for `CC(C)(C)OC(=O)NCCc1ccccc1/C=C/S(=O)(=O)NCc1ccc(F)cc1` was 14.8% (inactive); that for `Cc1ccc(OCCOCCOc2ccc(Br)cc2/C=N\NC(=O)c2ccncc2)cc1` was -84.8% (inactive).
With `Cc1cccc(N2CCN(c3ccc(NC(=O)/C=C\C(=O)O)cc3)CC2)c1` the figure was 38.7% (active); with `C/C=C/C(=O)OCc1csc(CC(=O)Nc2ccccc2C)n1`, -5.94% (inactive); with `COc1cc(C(=S)NC2CCCCC2)ccc1O`, 0.73% (inactive).
With `Nc1ccc2nc3c(=O)[nH]c(=S)[nH]c3nc2c1` the figure was 53.6% (active); with `O=C(CCS(=O)(=O)c1ccccc1)Nc1ccc(Cl)c(Cl)c1`, -9.05% (inactive).
Turning to `CC(C)NC(=O)/C(C#N)=C\c1ccc(N(C)C)c(Br)c1`, the inhibition was 3.76% (inactive).
With `COc1cccc(CSc2nnc(-c3cccnc3)n2Cc2ccccc2)c1` the figure was 0.82% (inactive); with `CC(c1c[nH]c2ccccc12)c1c(-c2ccccc2)n(C)c2ccccc12` (stereo not given), -21.7% (inactive); with `CCOc1ccccc1NS(=O)(=O)c1c[nH]c(C(=O)OC)c1`, -5.46% (inactive).
With `Cc1cccc(C)c1NC(=O)CS(=O)CC(=O)N1CCN(c2ccccc2)CC1` (stereo not given), the inhibition was -7.61% (inactive).
With `Cc1cc2nc(-c3ccco3)c(Cc3cccc(F)c3)n2c(C)c1Br` the figure was 10.5% (inactive); with `COc1ccc(-c2noc(C(C)NS(=O)(=O)c3ccc(NC(C)=O)cc3)n2)cc1` (stereo not given), 0.4% (inactive).
With `CN1C(=O)C2CC(O)C(SC3CC4C(=O)N(C)C(=O)C4CC3O)CC2C1=O` (stereo not given) the figure was 4.09% (inactive); with `COC(=O)[C@H](C(C)C)N1CCc2nnn(Cc3ccc(C)cc3)c2-c2ccccc2S1(=O)=O`, 8.58% (inactive).
On to `CSc1ccc(C=Nn2c(-c3ccc(F)cc3)n[nH]c2=S)cc1`, for which the inhibition is 0.61% (inactive).
Take `COC(=O)Cc1cc(=O)oc2c(C)c(O)ccc12`: the inhibition is -0.82% (inactive).
Turning to `CCCC1CCC2(CCCN2CCOC(=O)NCc2ccccc2)CC1` (stereo not given), the inhibition is -7.41% (inactive).
`Cc1nn(C)cc1N1C(=O)c2cccc3c(N)ccc(c23)C1=O`: the inhibition is 35.3% (active).
Turning to `Nc1ccc(Nc2ccccc2)cc1`, the inhibition is 46.5% (active).
Consider `CCN(C(=O)Nc1cccc2ccccc12)c1ccccc1`, for which the inhibition is 18.5% (inactive).
The value for `Cc1cc(C)c2nc3nc(C)cc(C)c3c(N)c2c1` was -1.05% (inactive).
For `O=S(=O)([N-]c1nc2ccccc2nc1-[n+]1ccc(Cc2ccccc2)cc1)c1ccc(Br)s1`, the inhibition is 7.29% (inactive).
As for `NC(=O)CCC(NS(=O)(=O)c1ccc(Cl)cc1)C(=O)NCc1ccccc1Cl` (stereo not given), the inhibition is 1.64% (inactive).
For `Cc1sc2nc(SCC(=O)c3ccc(O)c(O)c3)n(Cc3ccco3)c(=O)c2c1C`, the inhibition was 4.55% (inactive).
In the case of `O=C(NCC1COc2ccccc2O1)c1ccc(NC(=O)c2cc(F)ccc2F)cc1` (stereo not given), the inhibition is 5.07% (inactive).
Take `CCn1c(/C=C/Nc2ccccc2)[n+](CC)c2ccc(C(=O)OCC(F)(F)F)cc21`: the inhibition was -4.64% (inactive).
In the case of `COCCNC(=S)Nc1cc(S(=O)(=O)N2CCOCC2)ccc1N1CCCCC1`, the inhibition is 1.6% (inactive).
The value for `COc1cccc2c(C)c(C(=O)O)[nH]c12` was 35.9% (active); that for `CCCOc1cccc(C(=O)Nc2nnn(CCC)n2)c1` was 7.16% (inactive).
With `CC1CCCCN1C(=O)Cn1c(=O)oc2cc(S(=O)(=O)N3CCCCC3)ccc21` (stereo not given) the figure was 8.03% (inactive); with `Cc1oc2cc(Br)c(O)c(Br)c2c1C(=O)c1ccccc1`, 44.9% (active).
As to `CCCCCCCCNS(=O)(=O)/C=C/c1cc(C)ccc1CNC(=O)OC(C)(C)C`, the inhibition is -4.09% (inactive).
With `Cc1ccc(Cn2cc(CN3[C@@H](CC(C)C)COc4ccc(Cl)cc4S3(=O)=O)nn2)cc1`, the inhibition was 4.37% (inactive).
Take `Cc1cc(C)nc(NC(=S)N2CCN(c3ccc(C(F)(F)F)cn3)CC2)c1`: the inhibition is 8.35% (inactive).
In the case of `O=C(C(=O)N1CCC(CNC(=O)c2cccnc2Cl)CC1)c1cccs1`, the inhibition was 2.01% (inactive).
For the molecule `O=C(Nc1cc(F)cc(F)c1)OC1CCC12CCC(c1ccccc1)CC2` (stereo not given), the inhibition was -31.2% (inactive).
`O=C(O)c1ccccc1/C=N/Nc1ccc(S(=O)(=O)Nc2ccc(Cl)cc2)cc1[N+](=O)[O-]`: the inhibition was 43.8% (active).
The value for `COCCn1c(N)c(NCc2ccccc2)c(=O)[nH]c1=O` was 7.29% (inactive); that for `CCN1CCN(C(=O)CN(C)S(=O)(=O)c2ccc3ccccc3c2)CC1` was 4.18% (inactive).
`Cc1nccc(-c2ccc(-n3c(C)ccc3C)cc2)n1`: the inhibition is -7.18% (inactive).
The value for `CCc1ccccc1NC(=S)Nc1cc(OC)c(NC(=O)C(C)C)cc1OC` was 33.4% (active).
The value for `COC(=O)[C@]12C[C@H](CC(=O)NCc3cccc4ccccc34)C(=O)N(CCc3ccc(OC)c(OC)c3)C1=C[C@H](C1CCCC1)O[C@@H]2C` was -10.3% (inactive); that for `Cc1cc(NS(=O)(=O)c2ccc(NC(=O)CSc3nnc(SCc4ccc(F)cc4)s3)cc2)nc(C)n1` was -21.5% (inactive); that for `Nc1[nH]c(C(=O)c2ccc(Br)cc2)c(-c2ccc3c(c2)OCO3)c1C(=O)NCCc1c[nH]c2ccccc12` was 48.9% (active).
For the molecule `CCCCCCN1CCS(=O)(=O)N(Cc2ccc(C(F)(F)F)cc2)C(C(=O)OC)C1` (stereo not given), the inhibition is -4.07% (inactive).
For `COC(=O)C[C@@H]1CC[C@H]2[C@@H](COc3ccc(NS(=O)(=O)CC(F)(F)F)cc3C(=O)N2C)O1`, the inhibition was 10.4% (inactive).
Turning to `CC1CN(C2CCCCC2)c2nc3c(c(=O)n(C)c(=O)n3C)n2C1` (stereo not given), the inhibition was -5.35% (inactive).
With `Cc1ccccc1OCC(=O)NCC(=O)OCC(=O)c1ccc2ccccc2c1` the figure was 3.01% (inactive); with `COC(=O)C(C)N(C#N)c1nc(C)nc(C)n1` (stereo not given), -1.89% (inactive); with `COC(=O)c1ccc(COc2cc([N+](=O)[O-])cc3cccnc23)cc1`, 6.05% (inactive).
As for `CN(C1CCS(=O)(=O)C1)S(=O)(=O)c1ccc2ccccc2c1` (stereo not given), the inhibition was 3.99% (inactive).
For `Cc1cc2nc3c(=O)n(Cc4ccccc4)c(=O)[nH]c3nc2cc1N`, the inhibition was 56.4% (active).
The value for `CCOC(=O)[C@@]12CCC3=C1N(CCC3)C(=O)[C@H](CC(=O)N1CCN(C(=O)c3ccco3)CC1)C2` was 2.38% (inactive).
For `Cc1cc(C(=O)COc2ccccc2[N+](=O)[O-])c(C)n1-c1cccc(S(=O)(=O)N2CCOCC2)c1`, the inhibition was -5.94% (inactive).
For the molecule `Cc1cc(C(=O)N/N=C/c2ccc(O)c([N+](=O)[O-])c2)c(C)n1-c1ccc(F)cc1`, the inhibition is 37.5% (active).
For the molecule `O=C(O)c1cc([N+](=O)[O-])c(Nc2cccc3ccccc23)c([N+](=O)[O-])c1`, the inhibition was 35.4% (active).
The value for `O=C(C1CCCO1)N1CCN(S(=O)(=O)c2ccc(Br)cc2)CC1` (stereo not given) was 1.47% (inactive).
The value for `COCCOC(=O)c1sc(=S)n(CCOC)c1N` was 52.1% (active); that for `Cc1ccc(S(=O)(=O)/N=C2\C=C(NS(=O)(=O)c3ccc(C)cc3)C(=O)c3ccccc32)cc1` was 40.1% (active); that for `COC(=O)C1CN(CC(C)C)CCS(=O)(=O)N1Cc1ccc(F)cc1` (stereo not given) was 0.68% (inactive).
With `CC(=O)Nc1nc2ncccn2c1-c1ccc(C(F)(F)F)cc1` the figure was 5.78% (inactive).
On to `Cc1cccc(C2C3=C(CCCC3=O)N=C3c4ccccc4C(=O)C32)c1` (stereo not given), for which the inhibition was 25.7% (inactive).
The value for `O=C(CSc1nnc(-c2cccc(Cl)c2)n1Cc1ccco1)Nc1ccc(OCc2ccccc2)cc1` was 4.02% (inactive); that for `CC1CN(C(=O)c2cccc(NS(=O)(=O)c3ccc(Br)cc3)c2)CC(C)O1` (stereo not given) was 3.29% (inactive); that for `O=C(OCc1ccccc1F)c1ccc2c(c1)OCCO2` was 1.07% (inactive).
As for `O=C(C1CCN(S(=O)(=O)c2ccc(Br)s2)CC1)N1CCN(c2ccccc2)CC1`, the inhibition is 1.42% (inactive).
For `C[C@H]1[C@H](NC(=O)c2cccc(N(C)C)c2)CC[C@@]23CCCN2C(=O)CCC[C@@H]13`, the inhibition is 4.02% (inactive).
As to `Cc1ccc(NC2CCCN(C(=O)CCC3(C)CC3)C2)cc1C` (stereo not given), the inhibition is 8.21% (inactive).
On to `CN1C(=O)c2cc(NS(C)(=O)=O)ccc2OC[C@@H]2O[C@@H](CC(=O)NCc3ccc(-c4ccccc4)cc3)CC[C@H]21`, for which the inhibition was 3.8% (inactive).
Regarding `O=C(N[C@@H]1C/C=C\C[C@@H](CC(=O)N(CCO)Cc2ccccc2)C(=O)N[C@H](Cc2ccccc2)COC1=O)OCC1c2ccccc2-c2ccccc21`, the inhibition was 7.4% (inactive).
With `Cc1cccc(-n2cnc(C(=O)NNC(=S)Nc3ccccc3)c2)n1`, the inhibition was 43.3% (active).
`CSc1nc2sc3c(c2c(=O)[nH]1)CCc1ccccc1-3`: the inhibition was 4.16% (inactive).
For `COc1ccc(Br)cc1/C=N/Nc1ccc(S(=O)(=O)Nc2ccccc2C(=O)O)cc1[N+](=O)[O-]`, the inhibition is 38.4% (active).
In the case of `CN(C)c1ccc(NC(=O)NC2CCCCN(Cc3ccc(Cl)cc3)C2=O)cc1` (stereo not given), the inhibition was 14% (inactive).
In the case of `CCCC(=O)N1CCC1(C)C(=O)NS(=O)(=O)c1ccc(Cl)cc1` (stereo not given), the inhibition was -1.74% (inactive).
On to `C/C(=N\NC(=O)c1ccc(C)cc1)C1C(=O)c2ccccc2C1=O`, for which the inhibition was 32.6% (active).
Consider `COC(=O)CC1CCc2cc(C)cc(C(CC(C)C)NC(=O)[C@H](CC(C)C)NC(=O)OCc3ccccc3)c2O1` (stereo not given in full), for which the inhibition was 1.24% (inactive).
With `CC(C)c1ccc(CC(=O)N2CCC2(C)C(=O)NS(=O)(=O)c2ccc(C(C)(C)C)cc2)cc1` (stereo not given), the inhibition was 59% (active).
With `CCCCOCC1CN(CCCC)S(=O)(=O)c2c(Oc3ccc(F)cc3)cccc2O1` (stereo not given) the figure was 4.37% (inactive).

Values taken from PubChem BioAssay AID720543 (The Scripps Research Institute Molecular Screening Center, 2013).
